From publication PMC11613628 (Journal of Medicinal Chemistry, 2024)
Entries after “also recorded” stand apart in the source; their conditions may differ. Like-named read-outs stand apart in the source and are kept apart here. Where a SMILES comes first, the peptide text is derived from it. Bridges are numbered along the chain shown (N, C = ends). [ ]: non-standard residue; d: D form. Tyr(SO2F) = N[C@@H](Cc1ccc(OS(=O)(=O)F)cc1)C(=O)O; S5 = C=CCCC[C@](C)(N)C(=O)O

Experiments:
6×His-hBfl-1(1–149) = test: DELFIA displacement assay against hBfl-1; type: binding, human; conditions: same experimental conditions as the hMcl-1 DELFIA assay
[1] = target: T1, 6×His-tagged hMcl-1(172–323) (Homo sapiens, UniProt Q07820); test: DELFIA displacement assay; type: binding
T1 sequence (Q07820 172-323): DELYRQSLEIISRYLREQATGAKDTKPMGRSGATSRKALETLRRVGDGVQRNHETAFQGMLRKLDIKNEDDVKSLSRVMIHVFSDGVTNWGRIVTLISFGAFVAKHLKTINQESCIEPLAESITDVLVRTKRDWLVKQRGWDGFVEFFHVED
In short: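 6×His-tagged hMcl-1(172–323) (16 nM) in a heterogeneous DELFIA format. The test agent displaces a biotinylated BIM BH3 reference peptide. Test agent was preincubated with protein for a fixed time (2 h for the peptide series) before dose–response measurement. IC50 was taken from the dose–response curves, and the ratio line is the ratio of these IC50 values.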

hMcl-1(172–323) [2] = target: T2, hMcl-1(172–323) (Homo sapiens, UniProt Q07820); test: SDS gel electrophoresis, covalent adduct formation; type: binding; conditions: 10 μM protein, 100 μM compound
T2 sequence (Q07820 172-323): as above
In short: (§1)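 Wild-type, His224Ala, His252Ala or Lys234Ala hMcl-1(172–323) (10 μM) was incubated with or without 100 μM test agent in 50 mM phosphate pH 7.5, 150 mM NaCl, 1% DMSO. Samples ran on 12% Bis-Tris SDS-PAGE with MOPS running buffer and protein stain. Mutants were sampled at 7 h. Wild type was also sampled over a time course, and complex formation was estimated qualitatively from the gel.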

[3] = Plasma stability by 1D 1H NMR; type: in vitro ADME; conditions: human plasma in PBS
[4] = Chemical stability in aqueous buffer by 1D 1H and 19F NMR; type: physicochemical; conditions: 100 μM in 50 mM phosphate pH 7.5, 150 mM NaCl; up to 48 h
In short: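 Test compound at 100 μM in 50 mM phosphate pH 7.5, 150 mM NaCl. 1D 1H spectra were collected at set time points, and 19F 1D spectra were recorded in the same buffer at various time points on a 600 MHz instrument. Stability was judged from changes in the spectra over time.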

hMcl-1 = hMcl-1 (Homo sapiens, UniProt Q07820); test: Kinetic measurements with the DELFIA assay; type: binding
hMcl-1, sequence (Q07820 172-323): as above
In short: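 In the DELFIA format, wells with 16 nM Mcl-1 and 1:2000 Eu–N1 anti-6×His antibody were incubated 2 h, then with test compound for 0, 2, 5, 10, 20 and 40 min. Wells were washed three times and given enhancement solution for 10 min, then Eu fluorescence was read (excitation 340, emission 615). kobs came from the slope of % inhibition versus time, plotted against concentration and fitted hyperbolically to give KI and kinact.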

hMcl-1(172–323) [5] = target: T2, hMcl-1(172–323); test: LC-MS analysis of covalent complex; type: binding; conditions: 10 μM protein, 100 μM compound, 7 h, room temperature
[6] = target: His224Ala hMcl-1(172–323) (Homo sapiens, UniProt Q07820, H224A); test: LC-MS analysis of covalent complex, His224Ala mutant; type: binding; conditions: 10 μM protein, 100 μM compound, 7 h
His224Ala hMcl-1(172–323), sequence (Q07820 172-323 H224A): as the sequence (Q07820 172-323) above, with H53A counted along it

[7] = target: T1, 6×His-tagged hMcl-1(172–323); conditions: against hMcl-1; previously identified minimal binding peptide; cited from earlier work
[8] = target: hMcl-1(172–323) His252Ala (Homo sapiens, UniProt Q07820, H252A); test: SDS gel electrophoresis, His252Ala mutant; type: binding; conditions: 100 μM compound, 7 h
hMcl-1(172–323) His252Ala, sequence (Q07820 172-323 H252A): as the sequence (Q07820 172-323) above, with H81A counted along it
In short: as §1

[9] = target: hMcl-1(172–323) Lys234Ala (Homo sapiens, UniProt Q07820, K234A); test: SDS gel electrophoresis, Lys234Ala mutant; type: binding; conditions: 100 μM compound, 7 h
hMcl-1(172–323) Lys234Ala, sequence (Q07820 172-323 K234A): as the sequence (Q07820 172-323) above, with K63A counted along it
In short: as §1

[10] = target: hMcl-1(172–323) His224Ala (Homo sapiens, UniProt Q07820, H224A); test: SDS gel electrophoresis, His224Ala mutant; type: binding; conditions: 100 μM compound, 7 h
hMcl-1(172–323) His224Ala, sequence (Q07820 172-323 H224A): as the sequence (Q07820 172-323) above, with H53A counted along it
In short: as §1

Compound | times less active against hBfl-1(1–149) than hMcl-1 (6×His-hBfl-1(1–149)) [times] | IC50 [1] [nM] | time to approximately 50% complex formation (hMcl-1(172–323) [2]; qualitative from gel) [h] | time to complete (or nearly complete) adduct formation (hMcl-1(172–323) [2]; qualitative from gel) [h] | plasma stability ([3]; 8 h) | remaining after incubation in plasma ([3]; 24 h) [%] | chemical stability in aqueous buffer [4] | kinact/KI (hMcl-1) [M⁻¹ s⁻¹] | covalent adduct by mass spectrometry (hMcl-1(172–323) [5]) | covalent adduct by mass spectrometry [6] | IC50 [7] [nM] | band shift (stable adduct) (hMcl-1(172–323) [2]; 7 h incubation) | band shift (stable adduct) [8] | band shift (stable adduct) [9] | band shift (stable adduct) [10]
CC[C@H](C)[C@H](NC(C)=O)C(=O)N[C@@H](C)C(=O)N[C@@]1(C)CCC/C=C\CCC[C@@](C)(C(=O)N[C@H](C(=O)NCC(=O)N[C@@H](CC(=O)O)C(=O)N[C@@H](CCCNC(=N)N)C(=O)N[C@@H](Cc2ccc(OS(=O)(=O)F)cc2)C(N)=O)[C@@H](C)CC)NC(=O)[C@H](CCCNC(=N)N)NC(=O)[C@H](CC(C)C)NC(=O)[C@H](CCC(N)=O)NC1=O [compound 9] (Ac-IA[S5]QLR[S5]IGDR[Tyr(SO2F)]-NH2; staple (Z) 3-7) | ~160 | 5.8 ± 0.9 | ~1 | ≤ 4 | remains mostly intact | ~40 | No significant spectral changes were observed; also recorded: did not observe any degradation | 67000 ± 3e+07 | corresponding to the anticipated mass of the covalent adduct | could not form a covalent adduct |  |  |  |  | 
IAEQLRRIGDRF |  |  |  |  |  |  |  |  |  |  | 250 |  |  |  | 
CC[C@H](C)[C@H](NC(C)=O)C(=O)N[C@@H](C)C(=O)N[C@@H](CCC(=O)O)C(=O)N[C@@H](CCC(N)=O)C(=O)N[C@@H](CC(C)C)C(=O)N[C@@H](CCCNC(=N)N)C(=O)N[C@@H](CCCNC(=N)N)C(=O)N[C@H](C(=O)NCC(=O)N[C@@H](CC(=O)O)C(=O)N[C@@H](CCCNC(=N)N)C(=O)N[C@@H](Cc1ccc(OS(=O)(=O)F)cc1)C(N)=O)[C@@H](C)CC [compound 6] (Ac-IAEQLRRIGDR[Tyr(SO2F)]-NH2) |  | 8.1 |  |  |  |  |  |  | forms a stable 1:1 complex | no MW increase was observed |  | band shift | band shifts | band shifts | not with the His224Ala mutant
